Results as given in ChEMBL document CHEMBL4334433, “BIM-46174 fragments as potential ligands of G proteins” (Medchemcomm, 2019).
The source made the active and inactive calls. No cut-off for these calls is given here.

Tests used:
Assay type in all cases: cell-based
[1] = target: T1, Guanine nucleotide-binding protein G(q) subunit alpha (Homo sapiens) (UniProt P50148); assay: Inhibition of Galpha-q in human HEK293 cells harbouring PL3alpha mutant assessed as reduction in CCh-induced IP1 accumulation preincubated for 2 hrs followed by CCh stimulation and measured after 35 mins by time resolved fluorescence assay
T1 sequence (whole entry): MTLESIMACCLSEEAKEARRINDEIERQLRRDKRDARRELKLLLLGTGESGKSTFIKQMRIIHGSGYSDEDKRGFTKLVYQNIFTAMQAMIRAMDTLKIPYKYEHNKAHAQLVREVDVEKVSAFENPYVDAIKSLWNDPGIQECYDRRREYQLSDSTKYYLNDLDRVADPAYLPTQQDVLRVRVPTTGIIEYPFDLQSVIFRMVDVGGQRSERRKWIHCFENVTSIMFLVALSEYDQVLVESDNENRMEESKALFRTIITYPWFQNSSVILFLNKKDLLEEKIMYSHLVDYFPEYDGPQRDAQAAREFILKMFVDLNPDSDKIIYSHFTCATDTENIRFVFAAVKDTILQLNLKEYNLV

[2] = tested on: HEK293; assay: Cytotoxicity against human HEK293 cells assessed as reduction in cell viability at 100 uM incubated for 22 hrs by CellTiter-BlueTM cell viability assay; settings: hek293, 22 h
How it was run: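 HEK293 cells were seeded at 25,000 per well on poly-D-lysine and grown overnight, then exposed to compound for 22 h. CellTiter-Blue reagent was added for a further 2 h, and resorufin fluorescence was read at excitation 560 nm and emission 590 nm.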

[3] = target: T1, Guanine nucleotide-binding protein G(q) subunit alpha (Homo sapiens); assay: Inhibition of Galpha-q in human HEK293 cells assessed as reduction in CCh-induced IP1 accumulation preincubated for 2 hrs followed by CCh stimulation and measured after 35 mins by time resolved fluorescence assay
How it was run: (§1)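 HEK293 wt cells were grown in DMEM with 10% FBS and penicillin/streptomycin at 37 °C and 5% CO2. Cells were plated at 60,000 per well and pre-incubated 15 min at 37 °C. Compound was added in stimulation buffer for 2 h at 37 °C, followed by buffer containing 100 µM carbachol (concentration in the added buffer) for 35 min. IP1 was read by HTRF (620/665 nm ratio).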

[4] = target: T1, Guanine nucleotide-binding protein G(q) subunit alpha (Homo sapiens); assay: Inhibition of Galpha-q in human HEK293 cells assessed as reduction in CCh-induced IP1 accumulation at 100 uM preincubated for 2 hrs followed by CCh stimulation and measured after 35 mins by time resolved fluorescence assay; how it was run: as §1

Row | SMILES | inhibition [1] | inhibition [3] | inhibition [4] | Activity [2]
1 | N[C@@H](CS)C(=O)N1CCn2cc(-c3ccccc3)nc2[C@@H]1CC1CCCCC1 | – | – | Active | Toxic
2 | O=C1Cn2cc(-c3ccccc3)nc2[C@H](CC2CCCCC2)CN1 | – | – | inactive | Non-Toxic
3 | O=C1Cn2cc(-c3ccccc3)nc2[C@H](CC2CCCCC2)N1 | – | – | inactive | Non-Toxic
4 | N[C@@H](CS)C(=O)N1CCNC(=O)C1 | – | – | inactive | Non-Toxic
5 | N[C@@H](CS)C(=O)N1CCNC(=O)[C@@H]1CC1CCCCC1 | – | – | inactive | Non-Toxic

More lines, main results first:

Row | inhibition [1] | inhibition [3] | inhibition [4] | SMILES | Activity [2]
6 | Active | Dose-dependent effect | inactive | O=C1Cn2cc(-c3ccccc3)nc2CN1 | Non-Toxic
7 | – | – | inactive | O=C1CCn2cc(-c3ccccc3)nc2[C@H](CC2CCCCC2)N1 | Non-Toxic
8 | – | – | inactive | O=C1Cn2cc(-c3ccccc3)nc2CCN1 | Non-Toxic
9 | Active | Dose-dependent effect | inactive | O=C1CCn2cc(-c3ccccc3)nc2CN1 | Non-Toxic
